Compound activity from PubChem BioAssay.
HUVEC inhibit: inhibitors of human endothelial cell proliferation. HUVEC proliferation, CellTiter-Glo luminescence, 72 h; active compounds read low. viability, % at 10 µM (by protocol). 86,000 compounds, 1.1% hits. AID 648;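 active = viability at or below 30%; inactive = viability above 30%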;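 note: 100% = median luminescence of DMSO-only cell control wells on each plate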
Lung fibro prol: blocks proliferation of human lung fibroblasts. LL 47 human lung fibroblast viability, ATP luminescence; active compounds read low. AID 719. viability, % at 10 µM. 85,000 compounds, 1.1% hits;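 active = viability at or below 50% in the single dose screen; inactive = viability above 50%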;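 note: compound exposure lasted 72 h before the ATP readout; 100% = median luminescence of untreated cell-only wells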
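Test system: LL 47 human lung fibroblasts / Incubation: 72 h compound exposure at 37 °C after overnight plating / Technique: luminescent ATP detection, CellTiter-Glo / Compound dosing: 0.1% DMSO in all compound wells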
HCT116 bCat-KO: beta-catenin-lacking colon tumor cell growth suppression. viability, % at 10 µM. HCT116 beta-catenin knockout viability, CellTiter-Glo, 60 h; active compounds read low. 140,000 compounds, 1.5% hits;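 active = viability at or under a set limit, the compound median less 4 SD, cut at about 6% in these data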;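 note: 0% = Hyamine 1622 control at 20 µM and 100% = untreated cell control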
PTEN del growth: growth suppressors of cells with PTEN tumor suppressor deletion. AID 827. HCT116 PTEN-null viability, CellTiter-Glo, 60 h; active compounds read low. viability, % at 10 µM. 140,000 compounds, 1.2% hits;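 active = viability at or below a set limit, 4 SD under the median of all tested compounds, cut at about 3.7% in these data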;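 note: PTEN knockout HCT116 line with beta catenin targeted HCT116 as companion control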
H69AR inhibit: growth inhibitors of human H69AR lung tumor cells; 85,000 compounds, 6% hits; H69AR lung tumor viability, ATP luminescence, 72 h; active compounds read low; viability, % at 10 µM;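 active = viability at or below 40%; inactive = viability above 40%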;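 note: multidrug resistant small cell line overexpressing MRP-1 efflux transporter; 100% = mean luminescence of untreated control wells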
The depositor's hits bear a star; . = no result given. Only a selection was taken, and hits are over-represented in it overall.

SMILES | HUVEC inhibit | Lung fibro prol | HCT116 bCat-KO | PTEN del growth | H69AR inhibit
COC(=O)c1c(NC(=O)COC(=O)c2ccc(C)s2)sc2c1CCCCC2 | . | . | 45 | 52 | .
CCCOc1ccccc1C1CC(=O)Nc2cc3c(cc21)OCCO3 (centres undefined) | . | . | 17 | 17 | .
COc1ccccc1Nc1nc(N)nc(CSc2ncccn2)n1 | 89 | 101 | 99 | 104 | 87
CCCNc1cc(C)c(C#N)c2nc3ccccc3n12 | 91 | 107 | 88 | 87 | 37*
CC(=O)c1cccc(-n2nnnc2SCC(=O)Nc2ccccc2N2CCCCC2)c1 | 95 | 105 | 70 | 68 | 92
CN(C)S(=O)(=O)c1ccc(S(=O)(=O)Nc2ccc3c(c2)oc2ccccc23)cc1 | 73 | 102 | 96 | 89 | 85
O=C(COc1ccc(C(=O)c2ccccc2)cc1)NCc1ccc(F)cc1 | . | . | 22 | 20 | .
Cn1c(=O)[nH]c(=O)c2c1nc(CN1CCN(c3cccc(Cl)c3)CC1)n2CCc1ccccc1 | 73 | 85 | 79 | 74 | 2.8*
Cc1ccc2nc(SCC(=O)Nc3cc(C(F)(F)F)ccc3N3CCOCC3)[nH]c2c1 | 29* | 40* | 10 | 13 | 12*
COc1ccc(OC)c2sc(NC(=O)CCS(=O)(=O)c3ccccc3)nc12 | 66 | 36* | . | . | 2.4*
COc1ccc(OC)c(S(=O)(=O)N(C)CC(=O)N2CCN(c3ccc(F)cc3)CC2)c1 | 101 | 18* | 87 | 86 | 95
CCc1c(C)sc(NC(=O)c2cc(C3CC3)on2)c1C#N | 97 | 106 | 98 | 88 | 99
CCCCNCCCOc1cccc(Cl)c1 | . | . | 81 | 87 | .
CCOC(=O)c1c(CSc2nc(C)cc(C)c2C#N)n(C)c2cc(Br)c(OC(C)=O)cc12 | . | . | 30 | 38 | .
Cc1ccc(C)c(NC(=O)CSc2nc3[nH]ncc3c(=O)[nH]2)c1 | . | . | 86 | 104 | .
COc1ccccc1-n1cnc(N)c1C(=O)c1ccccc1 | 68 | 73 | 32 | 27 | 24*
COc1ccccc1CNC(=O)c1cc2c(=O)n(C)c3ccccc3c2n1C | 51 | 91 | . | . | 26*
Cc1ccc(-c2nn(C)c(=O)c3ccccc23)cc1CO | . | . | 93 | 99 | .
CN(C)c1ccc(/C=N/N2C(=N)N(c3ccccc3)C(=S)C2=Nc2ccccc2)cc1 | 68 | 93 | . | . | 16*
COC(=O)[C@@H]1[C@@H](C#N)C2(c3ccccc3-c3ccccc32)N(c2ccc(Cl)cc2)N1C#N | 21* | 40* | 95 | 87 | 0.2*
O=C(NCC(c1cccs1)N1CCOCC1)c1cc([N+](=O)[O-])ccc1Cl (centres undefined) | . | . | 87 | 91 | .
CC1CCc2c(sc(NC(=O)CSc3nnc(-c4ccccc4)o3)c2C#N)C1 (centres undefined) | . | . | 80 | 89 | .
Oc1ccccc1-c1nc(/C=C/c2ccccc2)nn1-c1ccccc1 | . | . | 88 | 87 | .
Fc1ccccc1-c1nc(NCCCN2CCOCC2)c2ccccc2n1 | 86 | 105 | 79 | 84 | 50
CCCc1nnc(NC(=O)c2c(O)c3cccc4c3n(c2=O)CCC4)s1 | 108 | 97 | . | . | 6.0*
SMILES | HUVEC inhibit | Lung fibro prol | HCT116 bCat-KO | PTEN del growth | H69AR inhibit
COCc1cc(C)nc(N2CCc3ccccc32)c1C#N | 96 | 103 | 91 | 80 | 31*
O=C(Nc1ccc2nc3n(c(=O)c2c1)CCCC3)c1cc([N+](=O)[O-])ccc1F | . | . | 2.5* | 10 | .
O=C(CSc1nc2cc(Cl)ccc2s1)N1CCCc2ccccc21 | . | . | 100 | 89 | .
CC(C)(C)c1nnc2sc(SCCN3C(=O)c4ccccc4C3=O)nn2c1=O | 97 | 98 | 87 | 86 | 78
Cc1ccc(S(=O)(=O)N2CCN(Cc3nc4ccccc4[nH]3)CC2)cc1C | 101 | 92 | 83 | 91 | 35*
O=c1oc2c(O)c(O)cc3c(=O)oc4c(O)c(O)cc1c4c23 | 69 | 99 | 60 | 61 | 16*
O=C(CN(Cc1ccccc1F)C(=O)c1ccco1)NCc1ccc(F)cc1 | 87 | 98 | 107 | 85 | 102
COc1ccc(C(=O)OC(COc2ccccc2)Cn2ccnc2)cc1 (centres undefined) | 82 | 94 | 66 | 74 | 85
Cc1cc(C)nc(-n2nc(C)cc2Nc2ccccc2)n1 | 78 | 77 | 40 | 45 | 10*
O=C(Nc1nccs1)c1c(O)c2cccc3c2n(c1=O)CCC3 | 72 | 49* | 25 | 18 | 4.0*
CC(=O)C1=C(C)N(Cc2ccccc2)C(=O)N[C@@H]1c1cccc(C(F)(F)F)c1 | . | . | 89 | 89 | .
Cc1c(C#N)c(N=CN(C)C)c(C(=O)c2ccccc2)n1-c1ccc(Br)cc1 | 88 | 82 | 60 | 63 | 20*
O=C(c1cn(-c2ccccc2)nc1-c1ccncc1)n1nnc2ccccc21 | 67 | . | . | . | 8.1*
COc1ccc2c(c1)-c1c(sn(-c3ccc(OC)c(OC)c3)c1=S)C(C)(C)N2 | . | . | 52 | 54 | .
Nc1ccc(-c2nc3c(Cl)cc(N)cc3[nH]2)cc1 | 110 | 96 | 88 | 90 | 31*
CCN1CCN(c2ncc(C(=O)Nc3c(F)cc(F)cc3Br)c3ccccc23)CC1 | 59 | 83 | 15 | 20 | 21*
Cc1cc(=O)oc2cc(OCCSCCN3CCOCC3)ccc12 | 106 | 105 | 93 | 92 | 86
COc1ccccc1NC(=O)C1=C(C)Nc2nnnn2C1c1cc(Br)ccc1OC (centres undefined) | 91 | 83 | 44 | 59 | 17*
O=C1C(Cl)=C(Nc2ccccc2O)C(=O)N1c1ccccc1 | 91 | 104 | 83 | 78 | 39*
CCCCC(CC)CNC(=O)C1C2C=CC(C2)C1C(=O)O (centres undefined) | 87 | 106 | 98 | 88 | 90
CC(=O)c1c(N2CCN(Cc3ccccc3)CC2)[nH]c(-c2ccccc2)nc1=S | 77 | 93 | 93 | 91 | 4.6*
NNc1nc(-c2ccccc2)cc(-c2ccccc2O)n1 | . | . | 33 | 38 | .
COc1ccc(N2CCN(c3ncnc4c3[nH]c3ccccc34)CC2)cc1 | 81 | 84 | 79 | 79 | 61
N=c1n(Cc2ccccc2)c2ccccc2n1CC(O)c1ccccc1 (centres undefined) | 89 | 88 | 37 | 48 | 38*
Cc1ccc(-c2ccc(/C=N\NC(=O)c3cc4c(ccc5ccccc54)o3)o2)cc1[N+](=O)[O-] | . | . | 1.2* | 0.6* | .
COc1ccc(-c2nsc3c(N4CCN(S(=O)(=O)c5ccccc5)CC4)ncnc23)cc1 | 73 | 90 | . | . | 6.2*
CCOC(=O)N1CCN(C(=O)c2cc3c(=O)[nH]c4ccccc4c3s2)CC1 | . | . | 84 | 106 | .
CCC(C)n1c(=O)c(C(=O)Nc2ccccc2S(N)(=O)=O)c(O)c2ccccc21 (centres undefined) | 69 | 102 | 9 | 5 | 27*
COc1ccccc1/C=C/C(=O)c1ccc(Cl)cc1 | . | . | 25 | 15 | .
COc1cc2c(cc1OC)CN(C(=O)CSc1nc(C)cc(C)c1C#N)CC2 | 108 | 100 | 71 | 72 | 72
